Data from paper PMC9722229 (European journal of pharmacology, 2019).
Like-named read-outs stand apart in the source and are kept apart here.

Experiments:
[1] = target: hERG channel (Homo sapiens, UniProt Q12809)
[2] = target: D3 (Homo sapiens, UniProt P35462); assay: NIMH PDSP receptor binding assay
[3] = target: M3 (Homo sapiens, UniProt P20309); assay: biochemical; conditions: read-out: % Inhibition of Binding at 10 μM D-578
[4] = target: 5HT2a (Homo sapiens, UniProt P28223); assay: NIMH PDSP receptor binding assay
[5] = target: Alpha2B (Homo sapiens, UniProt P18089); assay: NIMH PDSP receptor binding assay; conditions: read-out: % Inhibition of Binding at 10 μM D-578
[6] = target: 5HT1d (Homo sapiens, UniProt P28221); assay: NIMH PDSP receptor binding assay
[7] = target: D1 (Homo sapiens, UniProt P21728); assay: NIMH PDSP receptor binding assay; conditions: read-out: % Inhibition of Binding at 10 μM D-578
[8] = target: 5HT3 (Homo sapiens, UniProt P46098); assay: NIMH PDSP receptor binding assay; conditions: read-out: % Inhibition of Binding at 10 μM D-578
[9] = target: H2 (Homo sapiens, UniProt P25021); assay: NIMH PDSP receptor binding assay
[10] = target: 5HT2b (Homo sapiens, UniProt P41595); assay: NIMH PDSP receptor binding assay
[11] = target: Beta1 (Homo sapiens, UniProt P08588); assay: NIMH PDSP receptor binding assay; conditions: read-out: % Inhibition of Binding at 10 μM D-578
[12] = target: Alpha1D (Homo sapiens, UniProt P25100); assay: NIMH PDSP receptor binding assay; conditions: read-out: % Inhibition of Binding at 10 μM D-578
[13] = system: GABA A; assay: NIMH PDSP receptor binding assay; conditions: [3H]Muscimol, mean of 4 determinations
[14] = target: μ-Opioid (Homo sapiens, UniProt P35372); assay: NIMH PDSP receptor binding assay; conditions: read-out: % Inhibition of Binding at 10 μM D-578
[15] = target: cloned human DAT (Homo sapiens, UniProt Q01959); assay: Inhibition of [3H]DA uptake in HEK 293 cells expressing cloned human transporter; type: cell-based
[16] = system: BZP Rat Brain Site; assay: NIMH PDSP receptor binding assay; conditions: 3H-Flunitrazepam, mean of 4 determinations
[17] = target: 5HT6 (Homo sapiens, UniProt P50406); assay: NIMH PDSP receptor binding assay; conditions: read-out: % Inhibition of Binding at 10 μM D-578
[18] = target: Alpha1B (Homo sapiens, UniProt P35368); assay: NIMH PDSP receptor binding assay; conditions: read-out: % Inhibition of Binding at 10 μM D-578
[19] = target: H4 (Homo sapiens, UniProt Q9H3N8); assay: NIMH PDSP receptor binding assay; conditions: read-out: % Inhibition of Binding at 10 μM D-578
[20] = target: M5 (Homo sapiens, UniProt P08912); assay: biochemical; type: binding
[21] = target: 5HT2c (Homo sapiens, UniProt P28335); assay: NIMH PDSP receptor binding assay
[22] = target: D2 (Homo sapiens, UniProt P14416); assay: NIMH PDSP receptor binding assay
[23] = target: V1A (Homo sapiens, UniProt P37288); assay: NIMH PDSP receptor binding assay; conditions: read-out: % Inhibition of Binding at 10 μM D-578
[24] = target: M2 (Homo sapiens, UniProt P08172); assay: biochemical; conditions: read-out: % Inhibition of Binding at 10 μM D-578
[25] = target: cloned human NET (Homo sapiens, UniProt P23975); assay: cell-based; type: cell-based
[26] = target: 5HT5a (Homo sapiens, UniProt P47898); assay: NIMH PDSP receptor binding assay; conditions: read-out: % Inhibition of Binding at 10 μM D-578
[27] = target: V2 (Homo sapiens, UniProt P30518); assay: NIMH PDSP receptor binding assay; conditions: read-out: % Inhibition of Binding at 10 μM D-578
[28] = target: κ-opioid (Homo sapiens, UniProt P41145); assay: NIMH PDSP receptor binding assay
[29] = target: H1 (Homo sapiens, UniProt P35367); assay: NIMH PDSP receptor binding assay; conditions: read-out: % Inhibition of Binding at 10 μM D-578
[30] = target: Beta3 (Homo sapiens, UniProt P13945); assay: NIMH PDSP receptor binding assay
[31] = system: locomotor activity; assay: Locomotor activity test; type: in vivo, rat; conditions: 25 mg/kg oral, rats, up to 120 min
Outline: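 Sprague-Dawley rats were acclimated for 1 h in automated activity chambers, then dosed by oral gavage with test compound (25 mg/kg) or vehicle. Distance travelled was recorded for 2 h after dosing, matching the forced-swim timing. n = 4-7 rats/group.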

[32] = target: PBR (Rattus norvegicus, UniProt P16257); assay: NIMH PDSP receptor binding assay; conditions: read-out: % Inhibition of Binding at 10 μM D-578
[33] = system: immobility in the forced swimming test; assay: Forced swimming test in rats after oral administration; type: in vivo, rat; conditions: for Immobility in the rat forced swimming test compared to vehicle: sub-chronic, 1 h before test, mesylate salt
Outline: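 Male Sprague-Dawley rats (200-225 g), naive, used once, were given a Porsolt two-session test. The pretest was a 15 min swim and the test a 5 min swim 24 h later, in a 24.5 × 35.5 cm cylinder with 22 cm water at 24-25 °C. Mesylate salt in 3% β-hydroxypropyl cyclodextrin/saline was given p.o. 15 min after pretest and 1 h before test. Blinded video scoring of immobility; one-way ANOVA.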

[34] = target: M4 (Homo sapiens, UniProt P08173); assay: biochemical; type: binding
[35] = target: D5 (Homo sapiens, UniProt P21918); assay: NIMH PDSP receptor binding assay; conditions: read-out: % Inhibition of Binding at 10 μM D-578
[36] = target: V1B (Homo sapiens, UniProt P47901); assay: NIMH PDSP receptor binding assay; conditions: read-out: % Inhibition of Binding at 10 μM D-578
[37] = target: 5HT7 (Homo sapiens, UniProt P34969); assay: NIMH PDSP receptor binding assay; conditions: read-out: % Inhibition of Binding at 10 μM D-578
[38] = Oral absorption and brain penetration; type: in vivo; conditions: unpublished data
[39] = target: 5HT1a (Homo sapiens, UniProt P08908); assay: NIMH PDSP receptor binding assay; conditions: read-out: % Inhibition of Binding at 10 μM D-578
[40] = target: SERT (Rattus norvegicus, UniProt P31652); assay: Inhibition of [3H]5-HT uptake in rat cerebral cortex synaptosomes; type: biochemical
[41] = target: mGlur5 (Rattus norvegicus, UniProt P31424); assay: NIMH PDSP receptor binding assay; conditions: read-out: % Inhibition of Binding at 10 μM D-578
[42] = target: Alpha2C (Homo sapiens, UniProt P18825); assay: NIMH PDSP receptor binding assay
[43] = target: cloned human SERT (Homo sapiens, UniProt P31645); type: cell-based
[44] = target: Alpha1A (Homo sapiens, UniProt P35348); assay: NIMH PDSP receptor binding assay; conditions: read-out: % Inhibition of Binding at 10 μM D-578
[45] = system: conditioned fear behavior; assay: Single prolonged stress; type: in vivo, rat; conditions: SPS rats, D-578 10 mg/kg, paroxetine 5 mg/kg; for Freezing behavior during the extinction retention session (SPS-induced deficit) / Freezing behavior during the extinction session (SPS-induced deficit): i.p. 90 min prior to each session; for Shock reactivity during acquisition compared to the control group: i.p., five 1 mA shocks
[46] = target: δ-opioid (Homo sapiens, UniProt P41143); assay: NIMH PDSP receptor binding assay; conditions: read-out: % Inhibition of Binding at 10 μM D-578
[47] = target: D4 (Homo sapiens, UniProt P21917); assay: NIMH PDSP receptor binding assay; conditions: read-out: % Inhibition of Binding at 10 μM D-578
[48] = target: DAT (Rattus norvegicus, UniProt P23977); assay: Inhibition of [3H]DA uptake in rat striatum synaptosomes; type: biochemical
[49] = target: H3 (Homo sapiens, UniProt Q9Y5N1); assay: NIMH PDSP receptor binding assay; conditions: read-out: % Inhibition of Binding at 10 μM D-578
[50] = target: Oxytocin (Homo sapiens, UniProt P30559); assay: NIMH PDSP receptor binding assay
[51] = target: Alpha2A (Homo sapiens, UniProt P08913); assay: NIMH PDSP receptor binding assay; conditions: read-out: % Inhibition of Binding at 10 μM D-578
[52] = target: 5HT1b (Homo sapiens, UniProt P28222); assay: NIMH PDSP receptor binding assay; conditions: read-out: % Inhibition of Binding at 10 μM D-578
[53] = target: Beta2 (Homo sapiens, UniProt P07550); assay: NIMH PDSP receptor binding assay
[54] = target: M1 (Homo sapiens, UniProt P11229); assay: biochemical; conditions: read-out: % Inhibition of Binding at 10 μM D-578
[55] = read-out: % Inhibition of Binding at 10 μM D-578

Sequence of hERG channel (Q12809 whole entry): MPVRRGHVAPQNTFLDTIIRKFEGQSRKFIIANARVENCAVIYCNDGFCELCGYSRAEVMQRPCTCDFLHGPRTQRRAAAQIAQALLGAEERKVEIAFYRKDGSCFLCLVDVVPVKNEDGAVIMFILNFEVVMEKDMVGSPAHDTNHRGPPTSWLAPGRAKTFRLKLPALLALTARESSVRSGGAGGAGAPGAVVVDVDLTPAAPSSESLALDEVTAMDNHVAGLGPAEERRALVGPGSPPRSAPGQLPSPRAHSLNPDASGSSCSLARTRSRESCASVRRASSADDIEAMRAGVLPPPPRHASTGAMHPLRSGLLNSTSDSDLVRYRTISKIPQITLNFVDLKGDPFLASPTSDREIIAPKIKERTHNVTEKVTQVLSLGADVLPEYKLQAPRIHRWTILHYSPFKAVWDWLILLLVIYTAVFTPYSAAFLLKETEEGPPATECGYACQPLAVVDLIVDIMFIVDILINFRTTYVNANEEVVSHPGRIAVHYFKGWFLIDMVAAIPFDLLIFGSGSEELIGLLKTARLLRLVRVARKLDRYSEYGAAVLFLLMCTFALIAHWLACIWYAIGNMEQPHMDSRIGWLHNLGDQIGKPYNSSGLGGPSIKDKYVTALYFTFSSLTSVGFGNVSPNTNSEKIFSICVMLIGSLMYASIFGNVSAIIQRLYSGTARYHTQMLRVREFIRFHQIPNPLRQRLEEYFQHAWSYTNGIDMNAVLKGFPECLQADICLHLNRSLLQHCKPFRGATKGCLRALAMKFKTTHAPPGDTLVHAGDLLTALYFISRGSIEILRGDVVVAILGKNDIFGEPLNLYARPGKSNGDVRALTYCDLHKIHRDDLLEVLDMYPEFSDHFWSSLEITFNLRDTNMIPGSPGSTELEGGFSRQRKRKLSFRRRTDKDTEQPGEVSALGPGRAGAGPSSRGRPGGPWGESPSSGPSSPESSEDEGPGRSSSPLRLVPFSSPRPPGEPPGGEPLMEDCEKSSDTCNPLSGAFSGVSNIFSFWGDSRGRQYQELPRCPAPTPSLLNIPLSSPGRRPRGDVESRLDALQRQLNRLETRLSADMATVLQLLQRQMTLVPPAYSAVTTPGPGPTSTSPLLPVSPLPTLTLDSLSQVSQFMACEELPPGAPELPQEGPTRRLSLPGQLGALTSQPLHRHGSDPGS
Sequence of M5 (P08912 whole entry): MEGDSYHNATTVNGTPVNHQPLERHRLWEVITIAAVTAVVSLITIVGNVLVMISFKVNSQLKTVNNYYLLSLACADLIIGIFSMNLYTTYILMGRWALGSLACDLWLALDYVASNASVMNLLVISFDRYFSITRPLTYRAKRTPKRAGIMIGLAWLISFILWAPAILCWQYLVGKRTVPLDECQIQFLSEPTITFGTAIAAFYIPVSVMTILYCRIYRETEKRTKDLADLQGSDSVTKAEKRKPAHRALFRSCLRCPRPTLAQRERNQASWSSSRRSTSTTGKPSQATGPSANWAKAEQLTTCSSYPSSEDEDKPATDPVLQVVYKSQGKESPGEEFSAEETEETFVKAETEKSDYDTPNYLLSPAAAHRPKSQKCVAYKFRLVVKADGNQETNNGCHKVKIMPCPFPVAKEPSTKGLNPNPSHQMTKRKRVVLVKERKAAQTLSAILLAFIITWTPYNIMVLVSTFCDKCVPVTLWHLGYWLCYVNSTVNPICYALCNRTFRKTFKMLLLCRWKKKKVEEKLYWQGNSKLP
Sequence of Alpha2C (P18825 whole entry): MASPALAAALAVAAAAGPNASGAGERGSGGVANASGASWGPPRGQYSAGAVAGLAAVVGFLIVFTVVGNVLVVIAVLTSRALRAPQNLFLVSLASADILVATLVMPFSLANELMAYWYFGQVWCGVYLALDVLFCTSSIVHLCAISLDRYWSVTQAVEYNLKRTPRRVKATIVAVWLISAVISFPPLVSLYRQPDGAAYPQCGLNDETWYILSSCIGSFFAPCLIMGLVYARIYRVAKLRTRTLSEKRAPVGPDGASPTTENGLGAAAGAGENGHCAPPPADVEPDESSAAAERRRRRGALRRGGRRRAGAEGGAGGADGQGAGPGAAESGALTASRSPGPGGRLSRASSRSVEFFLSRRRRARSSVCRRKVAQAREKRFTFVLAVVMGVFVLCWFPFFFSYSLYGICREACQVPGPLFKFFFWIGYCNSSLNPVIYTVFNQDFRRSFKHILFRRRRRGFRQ
Sequence of H2 (P25021 whole entry): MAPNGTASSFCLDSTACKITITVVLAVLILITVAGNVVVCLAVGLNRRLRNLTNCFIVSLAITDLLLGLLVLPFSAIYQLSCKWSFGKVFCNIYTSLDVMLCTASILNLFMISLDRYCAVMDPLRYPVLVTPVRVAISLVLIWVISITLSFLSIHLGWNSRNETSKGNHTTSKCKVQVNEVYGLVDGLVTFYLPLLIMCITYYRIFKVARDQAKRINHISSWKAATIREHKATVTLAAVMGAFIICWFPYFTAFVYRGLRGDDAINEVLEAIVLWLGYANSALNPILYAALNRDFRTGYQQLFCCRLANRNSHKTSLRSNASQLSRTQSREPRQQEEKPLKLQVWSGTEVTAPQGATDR
Sequence of cloned human NET (P23975 whole entry): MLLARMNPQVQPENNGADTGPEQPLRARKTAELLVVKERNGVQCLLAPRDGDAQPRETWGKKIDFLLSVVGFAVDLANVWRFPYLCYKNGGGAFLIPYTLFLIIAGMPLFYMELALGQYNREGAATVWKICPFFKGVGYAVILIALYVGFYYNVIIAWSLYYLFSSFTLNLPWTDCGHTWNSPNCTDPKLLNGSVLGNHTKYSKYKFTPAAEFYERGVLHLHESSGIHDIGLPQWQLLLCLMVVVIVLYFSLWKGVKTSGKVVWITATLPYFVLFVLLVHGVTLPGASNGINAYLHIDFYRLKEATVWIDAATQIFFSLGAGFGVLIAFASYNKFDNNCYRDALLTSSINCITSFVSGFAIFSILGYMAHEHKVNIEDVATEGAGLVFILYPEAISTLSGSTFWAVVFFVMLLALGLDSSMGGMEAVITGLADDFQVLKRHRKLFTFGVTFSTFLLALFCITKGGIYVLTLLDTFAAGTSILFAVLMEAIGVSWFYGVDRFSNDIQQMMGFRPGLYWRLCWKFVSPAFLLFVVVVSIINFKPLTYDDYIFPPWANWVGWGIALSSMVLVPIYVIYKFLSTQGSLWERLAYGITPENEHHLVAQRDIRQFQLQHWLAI
Sequence of D3 (P35462 whole entry): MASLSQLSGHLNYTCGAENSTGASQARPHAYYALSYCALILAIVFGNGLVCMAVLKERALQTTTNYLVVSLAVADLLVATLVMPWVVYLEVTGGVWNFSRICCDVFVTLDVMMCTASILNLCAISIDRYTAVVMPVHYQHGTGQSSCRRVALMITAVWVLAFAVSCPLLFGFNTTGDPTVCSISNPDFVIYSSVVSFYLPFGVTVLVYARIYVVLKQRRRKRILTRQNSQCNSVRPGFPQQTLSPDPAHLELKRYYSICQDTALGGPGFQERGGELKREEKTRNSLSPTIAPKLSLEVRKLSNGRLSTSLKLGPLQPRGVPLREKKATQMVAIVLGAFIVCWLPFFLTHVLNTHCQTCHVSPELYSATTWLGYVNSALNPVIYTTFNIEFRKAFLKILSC
Sequence of Oxytocin (P30559 whole entry): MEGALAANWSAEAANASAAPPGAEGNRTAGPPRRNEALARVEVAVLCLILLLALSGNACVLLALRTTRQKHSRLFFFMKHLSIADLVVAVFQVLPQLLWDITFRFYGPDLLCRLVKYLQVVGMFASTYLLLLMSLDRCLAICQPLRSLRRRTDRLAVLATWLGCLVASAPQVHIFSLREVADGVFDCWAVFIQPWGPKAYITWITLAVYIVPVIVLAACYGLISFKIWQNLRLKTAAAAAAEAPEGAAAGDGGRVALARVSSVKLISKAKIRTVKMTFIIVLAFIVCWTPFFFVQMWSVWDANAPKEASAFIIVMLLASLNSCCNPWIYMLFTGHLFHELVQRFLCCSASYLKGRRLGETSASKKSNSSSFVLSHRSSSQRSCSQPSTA
Sequence of 5HT2b (P41595 whole entry): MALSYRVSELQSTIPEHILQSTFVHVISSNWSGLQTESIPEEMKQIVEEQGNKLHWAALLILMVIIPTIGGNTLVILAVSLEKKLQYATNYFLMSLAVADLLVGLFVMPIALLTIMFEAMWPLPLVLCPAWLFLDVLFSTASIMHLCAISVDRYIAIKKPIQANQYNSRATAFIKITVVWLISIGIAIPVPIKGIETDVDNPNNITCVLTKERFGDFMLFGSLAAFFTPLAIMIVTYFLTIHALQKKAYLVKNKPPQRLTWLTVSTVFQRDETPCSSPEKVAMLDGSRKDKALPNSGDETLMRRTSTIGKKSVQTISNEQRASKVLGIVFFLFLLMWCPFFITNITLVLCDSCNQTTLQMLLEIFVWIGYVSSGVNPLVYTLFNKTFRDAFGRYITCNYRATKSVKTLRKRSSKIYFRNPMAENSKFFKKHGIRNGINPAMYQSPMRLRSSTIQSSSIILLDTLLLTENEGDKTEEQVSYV
Sequence of Beta2 (P07550 whole entry): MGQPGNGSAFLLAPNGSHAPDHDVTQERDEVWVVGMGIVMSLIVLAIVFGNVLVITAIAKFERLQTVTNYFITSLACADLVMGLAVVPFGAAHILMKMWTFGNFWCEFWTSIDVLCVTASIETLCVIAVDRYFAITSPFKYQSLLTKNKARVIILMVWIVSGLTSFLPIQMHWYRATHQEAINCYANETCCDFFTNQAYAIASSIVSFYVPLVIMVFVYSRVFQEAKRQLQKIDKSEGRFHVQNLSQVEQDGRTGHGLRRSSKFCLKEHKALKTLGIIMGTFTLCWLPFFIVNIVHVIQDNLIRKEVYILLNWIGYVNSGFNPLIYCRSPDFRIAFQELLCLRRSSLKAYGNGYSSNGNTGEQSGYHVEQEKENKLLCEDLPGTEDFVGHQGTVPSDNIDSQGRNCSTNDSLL
Sequence of PBR (P16257 whole entry): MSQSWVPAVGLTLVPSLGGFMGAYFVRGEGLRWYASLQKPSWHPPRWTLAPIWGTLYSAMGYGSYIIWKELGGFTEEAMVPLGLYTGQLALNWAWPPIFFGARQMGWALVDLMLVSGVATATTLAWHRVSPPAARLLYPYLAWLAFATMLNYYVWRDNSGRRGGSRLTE

SMILES: COc1cc(N)c(Cl)cc1C(=O)NC1CCN(CCCOc2ccc(F)cc2)CC1OC (stereo not shown) [Cisapride, reference compound]
- Hill Slope ([1]; human): 1.01 ± 0.07

SMILES: Nc1nc2ccc(CN[C@@H]3CO[C@H](C(c4ccc(F)cc4)c4ccc(F)cc4)C[C@H]3O)cc2s1 [D-578, (2S,4R,5R)-5-(((2-aminobenzo[d]thiazol-6-yl)methyl)amino)-2-(bis(4-fluorophenyl)methyl)tetrahydro-2H-pyran-4-ol]
- Ki [2]: 2610 nM
- inhibition at 10 µM [2, 55]: 56.4%
- inhibition at 10 µM [3]: 7.5%
- Ki [4]: 1640 nM
- inhibition at 10 µM [4, 55]: 62.5%
- inhibition at 10 µM [5]: 6.3%
- Ki [6]: 702 nM
- inhibition at 10 µM [6, 55]: 72%
- inhibition at 10 µM [7]: 11%
- inhibition at 10 µM [8]: 8.5%
- Ki [9]: 42 nM
- inhibition at 10 µM [9, 55]: 94.1%
- Ki [10]: 425 nM
- inhibition at 10 µM [10, 55]: 80.3%
- inhibition at 10 µM [11]: 45.6%
- inhibition at 10 µM [12]: 24.7%
- % Inhibition of Binding at 10 μM D-578 [13]: 2.3%
- inhibition at 10 µM [14]: 11.7%
- Ki [15]: 29.6 ± 6.95 nM
- % Inhibition of Binding at 10 μM D-578 [16]: 28.8%
- inhibition at 10 µM [17]: 12.8%
- inhibition at 10 µM [18]: 38.3%
- inhibition at 10 µM [19]: 2.4%
- Ki [20]: > 10000 nM
- inhibition at 10 µM [20, 55]: 84.4%
- Ki [21]: 73 nM
- inhibition at 10 µM [21, 55]: 96.3%
- Ki [22]: 773 nM
- inhibition at 10 µM [22, 55]: 62.3%
- inhibition at 10 µM [23]: 44.6%
- inhibition at 10 µM [24]: 20.9%
- Ki [25]: 6.1 ± 1.14 nM
- Times more potent at NET compared to DAT and SERT ([25]; cloned human transporters): 3-4 times
- inhibition at 10 µM [26]: 35.2%
- inhibition at 10 µM [27]: 21%
- Inhibition of the hERG channel (in words) ([1]; Thallium flux assay): almost no inhibition
- Hill Slope ([1]; Tl+ flux assay, inhibition of hERG channel): 1.471 ± 0.23
- Ki [28]: 1390 nM
- inhibition at 10 µM [28, 55]: 68.9%
- inhibition at 10 µM [29]: 11%
- Ki [30]: 2700 nM
- inhibition at 10 µM [30, 55]: 59.8%
- Locomotor activity, distance travelled vs vehicle [31]: not significantly different from vehicle
- inhibition at 10 µM [32]: 10.6%
- Immobility in the rat forced swimming test compared to vehicle ([33]; 10 mg/kg p.o.): significantly reduced
- Immobility in the rat forced swimming test compared to vehicle ([33]; 15 mg/kg p.o.): significantly reduced
- Reduction of immobility compared to control ([33]; 25 mg/kg PO, forced swimming test in rats): greater than 90%
- Immobility in the rat forced swimming test compared to vehicle ([33]; 25 mg/kg p.o.): marked reduction of immobility
- Ki [34]: > 10000 nM
- inhibition at 10 µM [34, 55]: 55%
- inhibition at 10 µM [35]: 37.4%
- inhibition at 10 µM [36]: 7.8%
- inhibition at 10 µM [37]: 28.9%
- Oral absorption and brain penetration [38]: gets absorbed orally and penetrates into the brain well
- inhibition at 10 µM [39]: 19.9%
- Ki [40]: 16.2 ± 1.5 nM
- inhibition at 10 µM [41]: 52.8%
- Ki [42]: 2010 nM
- inhibition at 10 µM [42, 55]: 72%
- Ki [43]: 20.6 ± 3.8 nM
- inhibition at 10 µM [44]: 18.6%
- Freezing behavior during the extinction retention session (SPS-induced deficit) [45]: froze significantly less
- Freezing behavior during the extinction session (SPS-induced deficit) [45]: froze less
- Shock reactivity during acquisition compared to the control group [45]: no effect
- inhibition at 10 µM [46]: 24.1%
- inhibition at 10 µM [47]: 20.9%
- Ki [48]: 16.2 ± 2 nM
- inhibition at 10 µM [49]: 19.6%
- Ki [50]: > 10000 nM
- inhibition at 10 µM [50, 55]: 53.1%
- inhibition at 10 µM [51]: 22.6%
- inhibition at 10 µM [52]: 13.6%
- Ki [53]: > 10000 nM
- inhibition at 10 µM [53, 55]: 59.4%
- inhibition at 10 µM [54]: 97.2%

SMILES: Fc1ccc([C@@H]2CCNC[C@H]2COc2ccc3c(c2)OCO3)cc1 [paroxetine, reference compound]
- Freezing behavior during the extinction retention session (SPS-induced deficit) [45]: did not reverse
- Freezing behavior during the extinction session (SPS-induced deficit) [45]: did not reverse
- Shock reactivity during acquisition compared to the control group [45]: no effect
